A short description of data set [1]: folding enthalpy; higher = less favourable; fluorescence melt of hairpins on a sequencing array, two-state fit. The conditions noted are these: sodium 0.088 M. The method, boiled down:
(§1)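 Melting temperature and folding enthalpy were obtained by bootstrapped two-state fitting. Fits used Cy3 fluorescence of library hairpins with annealed Cy3 and quencher oligos on a sequenced MiSeq flow cell, imaged in 50 mM Na-HEPES pH 8.0, 25 mM NaCl in 2.5 °C steps up to 60 °C and normalised to pre-quench Cy3 and control constructs. Four replicates were combined by inverse-variance weighting, and fitted temperatures were raised by 9.35 °C to match UV melts.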

Data set [2] is described as follows: melting temperature; fluorescence melt of hairpins on a sequencing array, two-state fit, raised by 9.35 °C to match UV melts. The conditions noted are these: sodium 0.088 M. The method, boiled down: as §1

Consider GCGCTCGAAAGAGAACGC ((((((....)))..))), for which, in data set [1], the folding enthalpy is -129 kJ/mol. Moreover, the Tm in data set [2] came to 50.4 °C.

On to GCCAAACGAAAGTTGGGC (((.(((....))).))), for which the folding enthalpy in data set [1] was -156 kJ/mol. Besides, in data set [2], the Tm amounted to 61.4 °C.

For the sequence GTGAGAGGAAACTCTCGC (.(((((....))))).), the folding enthalpy in data set [1] was -114 kJ/mol. In addition, the Tm in data set [2] is 51.2 °C.

With GCACCGCGAAAGCATTGC (((..((....))..))), the folding enthalpy in data set [1] is -43.3 kJ/mol. The Tm in data set [2] came to 33.4 °C.

With GATCCATCAGTGGATC ((((((....)))))), the folding enthalpy in data set [1] was -146 kJ/mol. Further, the Tm in data set [2] turned out to be 51.6 °C.

As to GCCCTGCGAAAGCGTGGC (((..((....))..))), in data set [1], the folding enthalpy is -88.2 kJ/mol. In data set [2], the Tm is 55.6 °C.

For the sequence GGGGGCGAAAGCCTCCCC ((((((....)))..))), the folding enthalpy in data set [1] is -48.2 kJ/mol. For the same sequence, the Tm in data set [2] was found to be 61.4 °C.

On to GATCCTACGTAGGATC ((((((....)))))), for which the folding enthalpy in data set [1] is -170 kJ/mol. The Tm in data set [2] was 53.3 °C.

In the case of GCATGCCGAAAGGCCTGC (((.(((....))).))), the folding enthalpy in data set [1] was -132 kJ/mol. In data set [2], the Tm was found to be 55.9 °C.

Turning to GATCTGAGACCAGATC ((((((....)))))), the folding enthalpy in data set [1] was -138 kJ/mol. In data set [2], the Tm is 44.5 °C.

On to GTTATTGGAAACAATGAC ((.((((....)))).)), for which the folding enthalpy in data set [1] was -136 kJ/mol. In addition, the Tm in data set [2] turned out to be 36.9 °C.

Regarding GGTTACGAAAGTAAAACC ((((((....)))..))), the folding enthalpy in data set [1] was -102 kJ/mol. Further, the Tm in data set [2] worked out at 36.6 °C.

Take GTGCTCGAAAGAGCTCAC ((((((....)))..))): the folding enthalpy in data set [1] was -45.3 kJ/mol. Further, the Tm in data set [2] came to 42.8 °C.

For the sequence GTGTTCGAAAGAAGGCAC ((((((....)))..))), in data set [1], the folding enthalpy was -92.2 kJ/mol. Moreover, the Tm in data set [2] was determined as 28.6 °C.

Take GTACGCGAAAGCGTATAC ((((((....)))..))): the folding enthalpy in data set [1] is -40 kJ/mol. Further, in data set [2], the Tm amounted to 49.2 °C.

In the case of GTCTGGTCGAAAGACGAC (((..(((....)))))), the folding enthalpy in data set [1] is -71.8 kJ/mol. In data set [2], the Tm turned out to be 41.5 °C.

For GCGGCGTCGAAAGACCGC (((..(((....)))))), the folding enthalpy in data set [1] was -115 kJ/mol. For the same sequence, the Tm in data set [2] was 54.6 °C.

Regarding GTATATCGAAAGATGTAC (((.(((....))).))), the folding enthalpy in data set [1] was -133 kJ/mol. Also, the Tm in data set [2] was determined as 44.5 °C.

As for GATCTGAGCGCAGATC ((((((....)))))), the folding enthalpy in data set [1] is -103 kJ/mol. Also, the Tm in data set [2] was determined as 48.5 °C.

For the sequence GGTCTTGGAAACAAGGCC ((.((((....)))).)), the folding enthalpy in data set [1] was -203 kJ/mol. Besides, the Tm in data set [2] is 54.7 °C.

As to GTCACAGGAAACTACGAC (((..((....))..))), the folding enthalpy in data set [1] was -91.3 kJ/mol. In addition, in data set [2], the Tm turned out to be 28.4 °C.

In the case of GGAGGTGGAAACACCCCC ((.((((....)))).)), the folding enthalpy in data set [1] was -78.1 kJ/mol. The Tm in data set [2] was 49.1 °C.

Regarding GAGCACGAAAGTGACCTC ((((((....)))..))), the folding enthalpy in data set [1] is -63.1 kJ/mol. The Tm in data set [2] is 39.6 °C.

For GACGATGGAAACATCATC ((.((((....)))).)), the folding enthalpy in data set [1] is -76.9 kJ/mol. Besides, the Tm in data set [2] was found to be 33.4 °C.

GAGAATGCGAAAGCACTC (((..(((....)))))): the folding enthalpy in data set [1] is -41.1 kJ/mol. For the same sequence, the Tm in data set [2] was 32 °C.

GGGGTAGGAAACTACTCC ((.((((....)))).)): in data set [1], the folding enthalpy was -126 kJ/mol. In addition, the Tm in data set [2] came to 47.6 °C.

For the sequence GCTAACGAAAGTTGTAGC ((((((....)))..))), the folding enthalpy in data set [1] was -86.3 kJ/mol. The Tm in data set [2] amounted to 38.3 °C.

As to GCATAGCGAAAGCGAGGC ((.(.((....)).).)), the folding enthalpy in data set [1] was -55.5 kJ/mol. Besides, the Tm in data set [2] came to 54.4 °C.

Regarding GGACTCGCGAAAGCGTCC (((..(((....)))))), in data set [1], the folding enthalpy is -54.8 kJ/mol. Also, the Tm in data set [2] stood at 39.1 °C.

For GCGAACGAAAGTTAGCGC ((((((....)))..))), the folding enthalpy in data set [1] is -130 kJ/mol. In addition, in data set [2], the Tm came to 55.8 °C.
